Results as given in ChEMBL document CHEMBL1151230, “Cytotoxic triterpenoids from Acridocarpus vivy from the Madagascar rain forest” (J Nat Prod, 2004).
In brackets after ≈: the same amount, converted by molar mass.

System: A2780
Experiment: Cytotoxicity against human A2780 cells
Format: functional, cell-based
Procedure, shortened: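 Growth inhibition of the human ovarian cancer line A2780. IC50 is the concentration giving 50% inhibition of growth, reported in µg/mL. Actinomycin D served as positive control. Run at Virginia Polytechnic Institute following an earlier published procedure.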

Row | Structure (SMILES) | IC50 [µg/mL]
1 | COc1cc(O)c2c(=O)cc(-c3ccc(O)c(OC)c3)oc2c1 [VELUTIN] | > 20
2 | CC1(C)C=C2[C@H]3CC[C@@H]4[C@@]5(C)CCC(=O)[C@](C)(CO)[C@@H]5CC[C@@]4(C)[C@]3(C)CC[C@@]2(C(=O)O)CC1 | 15.9 (≈ 33.8 µM)
3 | CC1(C)CC[C@]2(C(=O)O)CC[C@]3(C)C(=CC[C@@H]4[C@@]5(C)CC[C@H](O)C(C)(C)[C@@H]5CC[C@]43C)[C@@H]2C1 [OLEANOLIC_ACID] | 8 (≈ 17.5 µM)
4 | COc1cc(O)c2c(=O)cc(-c3ccc(O)cc3)oc2c1 [GENKWANIN] | > 20
5 | CC(=O)O[C@@H]1CC[C@]2(C)[C@H]3CC[C@@H]4C5=CC(C)(C)CC[C@]5(C(=O)O)CC[C@@]4(C)[C@]3(C)CC[C@H]2C1(C)C | 15.3 (≈ 30.7 µM)
6 | CC1(C)C=C2[C@H]3CC[C@@H]4[C@@]5(C)CCC(=O)C(C)(C)[C@@H]5CC[C@@]4(C)[C@]3(C)CC[C@@]2(C(=O)O)CC1 [MORONIC ACID] | 13.1 (≈ 28.8 µM)
7 | CC1(C)C=C2[C@H]3CC[C@@H]4[C@@]5(C)CCC(=O)[C@](C)(C=O)[C@@H]5CC[C@@]4(C)[C@]3(C)CC[C@@]2(C(=O)O)CC1 | 0.7 (≈ 1.49 µM)
8 | C[C@H]1[C@H](C)CC[C@]2(C(=O)O)CC[C@]3(C)C(=CC[C@@H]4[C@@]5(C)CC[C@H](O)C(C)(C)[C@@H]5CC[C@]43C)[C@H]12 [URSOLIC ACID] | 9.2 (≈ 20.1 µM)
9 | CC(=O)OC[C@@]1(C)C(=O)CC[C@@]2(C)[C@H]1CC[C@]1(C)[C@@H]2CC[C@@H]2C3=CC(C)(C)CC[C@]3(C(=O)O)CC[C@]21C | 11.6 (≈ 22.6 µM)
